Source: PubChem
HUVEC prolif 384 = inhibitors of HUVEC proliferation, primary screen, cell-based, 384-well; CellTiter-Glo luminescence, 72 h; active compounds read low; viability, % at 10 µM (by protocol); 86,000 compounds, 1.1% hits;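 active = viability at or below 30%; inactive = viability above 30%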
MT1-MMP txn act = MT1-MMP promoter reporter activation – cell-based, luciferase luminescence, primary screen. HT1080 MT1-MMP promoter luciferase reporter, overnight; active compounds read high. activation factor at 10 µM. 86,000 compounds, 0.16% hits;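 active = activation factor of at least 2 for MT1-MMP transcription at 10 µM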
PTK2B oligo ant = antagonists of Pyk2 self-association, primary screen, Q293 cells, FERM NanoBiT luminescence, HTS; active compounds read low; 99,000 compounds, 0.83% hits; Protein-tyrosine kinase 2-beta (Homo sapiens), Q14289; z-score (the deposit names both 25 µM and 10 µM);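 active = Z-score of -3 or lower, scaled per plate to the spread of control and sample wells; inactive = z-score above -3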;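 also: negative z-score means lost luminescence so less FERM oligomerization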
Lung fibro prol = antiproliferative effect on LL 47 fibroblasts – human, LL 47 cells, CellTiter-Glo luminescence, primary screen. LL 47 human lung fibroblast viability, ATP luminescence; active compounds read low. viability, % at 10 µM. 85,000 compounds, 1.1% hits. AID 719, 2007;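 active = viability at or below 50% in the single dose screen; inactive = viability above 50%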;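 also: compound exposure lasted 72 h before the ATP readout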
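Benchmarks: Cell-only wells, no compound | Test system: LL 47 human lung fibroblasts, passage 12 or lower | Input: 1,150 cells/well | Measured by: CellTiter-Glo luminescence measuring cellular ATP | Medium: IMEM, 15% FBS supplement | Schedule: Overnight attachment after seeding, then 72 h compound exposure at 37 °C | Doses: Compound addition at 0.1% DMSO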
Jurkat viability = cytotoxicity toward Jurkat T cells, primary screen, cytotoxicity control, cell-based, Jurkat E6.1, 60K MLSMR library; Jurkat E6.1 viability, ATP luminescence, 48 h; inhibition, % at 4 µM; 56,000 compounds, 1.2% hits; AID 463, 2006;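 active = inhibition above the mean inhibition of all tested compounds plus 3 SD, cut at about 28% in these data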
H69AR inhibit = proliferation blockers of H69AR lung cancer cells, primary screen, cell-based, human, 86K library | H69AR lung tumor viability, ATP luminescence, 72 h; active compounds read low | viability, % at 10 µM | 85,000 compounds, 6% hits | AID 598, 2007;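 active = viability at or below 40%; inactive = viability above 40%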;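 also: multidrug resistant small cell line overexpressing MRP-1 efflux transporter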
Each line names hits and unclear results; the compound was inactive in the other large screens. Most compounds without a hit are left out; they make up all but 5.9% or so of the library.

Cc1ccc(-c2csc3ncn(-n4c(C)ccc4C)c(=O)c23)o1	none
CCCCOC(=O)/C(=C\c1ccc([N+](=O)[O-])o1)NC(=O)c1ccccc1	none (no result: Jurkat viability)
O=C(Nc1ccc(N2CCCCC2)c(C(=O)O)c1)c1ccco1	none
COc1ccc(N2CCN(CCCNC(=O)c3cc4sccc4n3C)CC2)cc1	H69AR inhibit 30
Oc1ccccc1-c1cc(C(F)(F)C(F)F)nc(-c2ccccc2)n1	none
CCCCCCC(=O)N1CCN(c2cc3c(cc2F)c(=O)c(C(=O)O)cn3CC)CC1	H69AR inhibit 27.0 (no result: Jurkat viability)
Cc1cc(Cl)ccc1OCc1nc(-c2ccc(O)cc2)n[nH]1	H69AR inhibit 22
COC(=O)c1cc(Br)c(=O)n(Cc2ccc3c(c2)OCO3)c1	none (no result: Jurkat viability)
O=C(O)Cc1ccc(O)c(F)c1	none (no result: PTK2B oligo ant, Jurkat viability)
Cn1c(=O)c2c(nc(NCCO)n2CCc2ccccc2)n(C)c1=O	Jurkat viability 32.1
CCC(c1nnc(SCC(=O)Nc2ccc(C(=O)Nc3ccccc3OC)cc2)o1)N(C)C (centres undefined)	none
CCOC(=O)N1CCN(C(=O)c2ccc3c(=O)n(Cc4ccccc4OC)c(=S)[nH]c3c2)CC1	H69AR inhibit 34 (no result: Jurkat viability)
O=C1C=C(c2ccccc2)C(=O)N1Nc1ccccc1	H69AR inhibit 1.3 (no result: Jurkat viability)
COC(=O)c1ccc(Oc2nc(C(N)=O)cc(-c3ccccc3)n2)cc1	H69AR inhibit 12 (no result: Jurkat viability)
CCCN1/C(=C2/SC(=S)N(CC)C2=O)C=Cc2ccccc21	PTK2B oligo ant -3.1 (no result: Jurkat viability)
CCOC(=O)C1=C(COc2ccccc2)NC(=O)NC1c1ccc(Cl)cc1 (centres undefined)	none (no result: HUVEC prolif 384, PTK2B oligo ant, Lung fibro prol, Jurkat viability, H69AR inhibit)
COc1ccc(NS(=O)(=O)c2cc(NC(=O)[C@@H](NC(=O)c3ccccc3)C(C)C)ccc2C)cc1	none (no result: HUVEC prolif 384, MT1-MMP txn act, Lung fibro prol, Jurkat viability, H69AR inhibit)
COc1ccccc1NC(=O)Nn1cnnc1	none (no result: Jurkat viability)
CCOC(=O)c1c(NC(=O)c2ccc(-n3cnnn3)cc2)sc2c1CCCC2	H69AR inhibit 2.1 (no result: PTK2B oligo ant, Lung fibro prol)
CCOC(=O)c1c(-c2ccccc2)oc2ccc(O)c(CN(C)C)c12	H69AR inhibit 10 (no result: Jurkat viability)
CCC(=O)Nc1cccc(NC(=O)CSc2nnc(-c3ccc(NS(C)(=O)=O)cc3)n2CC)c1	none (no result: Jurkat viability)
Cc1cc(NC(=O)CN2CCN(c3ccccc3O)CC2)no1	none (no result: HUVEC prolif 384, Lung fibro prol, Jurkat viability, H69AR inhibit)
COC(=O)C1CCN(C(=O)COC(=O)CCc2nc3ccccc3c(=O)[nH]2)CC1	none (no result: HUVEC prolif 384, MT1-MMP txn act, Lung fibro prol, Jurkat viability, H69AR inhibit)
COc1cc(C2C(C#N)=C(N)Oc3c2oc(CO)cc3=O)cc(OC)c1OC (centres undefined)	none
c1ccc(COc2ccc(OCCCNC3CCCC3)cc2)cc1	H69AR inhibit 40 (no result: Jurkat viability)
CCN(CC)CCCNC(=O)c1cc2c(-c3ccc(Cl)cc3)nn(C)c2s1	HUVEC prolif 384 2.4, Lung fibro prol 19, H69AR inhibit 1.8 (no result: PTK2B oligo ant)
CCN(CC)S(=O)(=O)c1cc(NC(=O)C(C)OC(=O)c2[nH]c(C)c(C(C)=O)c2C)ccc1C (centres undefined)	none (no result: HUVEC prolif 384, MT1-MMP txn act, Lung fibro prol, Jurkat viability, H69AR inhibit)
CCCN(CCC)C(=O)C1CCN(c2cc(C)nc3c(-c4ccc(OC)c(OC)c4)c(C)nn23)CC1	H69AR inhibit 34 (no result: PTK2B oligo ant)
Cn1c(-c2c(N)n(CCc3ccccc3)c3nc4ccccc4nc23)nc2ccccc21	H69AR inhibit 36.4 (no result: Jurkat viability)
COc1ccc(-n2c(=O)c3ccccc3n(CC(=O)NC3CCCCC3)c2=O)cc1	none (no result: Jurkat viability)
COC(=O)c1nn(-c2c(C)n(C)n(-c3ccccc3)c2=O)cc1O	none
CC(=O)N1CCN(c2ccccc2NC(=O)COc2cc(C)ccc2C(C)C)CC1	H69AR inhibit 35.1
Cc1ccccc1NC1=C/C(=N\S(=O)(=O)c2cccs2)c2ccccc2C1=O	PTK2B oligo ant -4 (no result: HUVEC prolif 384, MT1-MMP txn act, Lung fibro prol, Jurkat viability, H69AR inhibit)
CCc1nnc(NC(=O)c2ccc(S(=O)(=O)N(CC)Cc3ccccc3)cc2)o1	Jurkat viability 98, H69AR inhibit 21
C=CCN(CC=C)S(=O)(=O)c1ccc2nc(NC(=O)C(C)C)sc2c1	HUVEC prolif 384 26, Jurkat viability 72, H69AR inhibit 14
COCCCNC(=O)c1ccc2c(=O)n(Cc3ccc4c(c3)OCO4)c(=S)[nH]c2c1	HUVEC prolif 384 22 (no result: Jurkat viability)
O=C(c1ccc2c(c1)OCO2)N1CCN(c2ccc(Cl)cc2)CC1	none (no result: Lung fibro prol)
CCN1C(=O)NC(c2cc(Br)ccc2OC)C(C(=O)OC)=C1C (centres undefined)	none
COc1cc(C(=O)Oc2c(CN3CCOCC3)cc(Cl)c3cccnc23)cc(OC)c1OC	Lung fibro prol 4.7, H69AR inhibit 2.1 (no result: MT1-MMP txn act, PTK2B oligo ant)
COc1ccc(C(=O)Oc2c(CN3CCOCC3)cc(Cl)c3cccnc23)cc1	Lung fibro prol 47, H69AR inhibit 2.4
O=C(Nc1cc(Sc2ccccn2)cc([N+](=O)[O-])c1)c1ccc(Cl)cc1	PTK2B oligo ant -3.7 (no result: HUVEC prolif 384, MT1-MMP txn act, Lung fibro prol, Jurkat viability, H69AR inhibit)
CCc1nnc(NC(=O)C2Cc3ccccc3CN2S(=O)(=O)c2ccc(C)cc2)s1 (centres undefined)	PTK2B oligo ant -3 (no result: Jurkat viability)
O=C(N/C=N/OCc1ccc(Cl)cc1Cl)NOCc1c(Cl)cccc1Cl	H69AR inhibit 11 (no result: MT1-MMP txn act, Jurkat viability)
Oc1ccccc1-c1n[nH]c(=S)n1Cc1ccco1	none (no result: Jurkat viability)
CNC(=O)C1CC(=O)N(CCc2ccc(OC)cc2)C(=Nc2ccc(OC)cc2)S1 (centres undefined)	none (no result: Jurkat viability)
COCc1cc(=O)[nH]c(Nc2nc(C)c3ccccc3n2)n1	Lung fibro prol 48, H69AR inhibit 27 (no result: Jurkat viability)
O=C(Cn1c(C(=O)N2CCc3ccccc3C2)cc2sccc21)c1ccccc1	PTK2B oligo ant -4
Cc1ccc(Cl)cc1N1CCN(Cc2nc3c(c(=O)[nH]c(=O)n3C)n2Cc2ccccc2F)CC1	H69AR inhibit 18.8 (no result: PTK2B oligo ant)
COC(=O)c1cc(=O)n(CCc2ccc(OC)cc2)c(=Nc2ccc(F)c(Cl)c2)s1	HUVEC prolif 384 22, H69AR inhibit 1.7 (no result: MT1-MMP txn act, PTK2B oligo ant, Jurkat viability)
O=C(c1ccc2c(=O)n(Cc3ccc4c(c3)OCO4)c(=S)[nH]c2c1)N1CCCCC1	H69AR inhibit 35 (no result: Jurkat viability)
CC(NS(=O)(=O)c1ccc(Br)cc1)C(=O)NCCc1ccccc1 (centres undefined)	none (no result: HUVEC prolif 384, MT1-MMP txn act, Lung fibro prol, Jurkat viability, H69AR inhibit)
O=C(CN(Cc1ccco1)S(=O)(=O)c1cccs1)Nc1ccccc1C(F)(F)F	none
O=C(Nc1ccc(Cl)cc1)Nc1ccc2c(c1)N1CCN=C1S2	H69AR inhibit 35
CC(=O)Cc1nsc(NC(=O)c2ccc(-c3cccc(C(F)(F)F)c3)o2)n1	H69AR inhibit 21
Cn1nc(C(F)(F)F)c(C(=O)Nc2ccc(F)cc2F)c1Sc1ccc(Cl)cc1	none (no result: HUVEC prolif 384, MT1-MMP txn act, Lung fibro prol, Jurkat viability, H69AR inhibit)
CC1Cc2ccccc2N1Cc1nc2cc(C(F)(F)F)ccc2c(=O)[nH]1 (centres undefined)	H69AR inhibit 37 (no result: Jurkat viability)
CCn1c(SCC(=O)c2cc(OC)ccc2OC)nnc1C1CC1	none
COC(=O)CSc1nnc([C@H](Cc2ccccc2)NC(=O)OC(C)(C)C)o1	none
O=C(CCl)N(c1ccc(Cl)cc1)c1c[nH]c2ccccc12	HUVEC prolif 384 3.9, Lung fibro prol 2.4, H69AR inhibit 1.1 (no result: Jurkat viability)
COc1ccc(NC2CS(=O)(=O)CC2NCc2ccco2)cc1 (centres undefined)	none (no result: Jurkat viability)
CCOC(=O)c1ccc2nc(NC(=O)C(C)C)sc2c1	H69AR inhibit 34 (no result: PTK2B oligo ant)
